What all share (type): functional, organism-based
In experiment [1] the test system is Rattus norvegicus. Briefly: Recovery of steroid from small intestine at 5 hr after administration of 7.5 mg of the compound. In a few lines: (§1)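 Male Sprague-Dawley rats (ca. 250 g), fasted 16 h, water withdrawn ≥30 min before dosing; glucoside 7.5 mg by gastric intubation in 0.5 mL water/95% EtOH (3:1). Killed by CO2 then thoracotomy at 3–6 h; small intestine and cecum removed. Contents (MeOH) and tissues (0.01 M KH2PO4) homogenized with internal-standard steroid, centrifuged, filtered, quantified by C-18 HPLC-UV (MeOH/0.01 M KH2PO4 56.5:43.5); mean of four animals.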

In experiment [2] the test system is Rattus norvegicus. Briefly: Recovery of steroid from small intestine at 4 hr after administration of 7.5 mg of the compound. In a few lines:
as §1

In experiment [3] the test system is Rattus norvegicus. Briefly: Recovery of steroid from cecum at 5 hr after administration of 7.5 mg of the compound. The note with it: Caecum. In a few lines:
as §1

For experiment [4], the system named is Rattus norvegicus. Briefly: Recovery of steroid from small intestine at 3h after administration of 7.5 mg of the compound. In a few lines: as §1
Experiment [5] deals with Rattus norvegicus. Briefly: Recovery of steroid from cecum at 6 hr after administration of 7.5 mg of the compound. The note with it: Caecum. In a few lines:
as §1

The subject of experiment [6] is Rattus norvegicus. Briefly: Recovery of steroid from cecum at 4 hr after administration of 7.5 mg of the compound. The note with it: Caecum. In a few lines: as §1
The subject of experiment [7] is Rattus norvegicus. Briefly: Recovery of steroid from small intestine at 6 hr after administration of 7.5 mg of the compound. In a few lines: as §1
Experiment [8] has as its system Rattus norvegicus. Briefly: Recovery of steroid from cecum at 3h after administration of 7.5 mg of the compound. The note with it: Caecum. In a few lines:
as §1

For experiment [9], the system named is Rattus norvegicus. Briefly: Recovery of glucoside from small intestine at 3h after administration of 7.5 mg of the compound. In a few lines:
as §1

The subject of experiment [10] is Rattus norvegicus. Briefly: Recovery of glucoside from cecum at 3h after administration of 7.5 mg. The note with it: Caecum. In a few lines:
as §1

Experiment [11] deals with Rattus norvegicus. Briefly: Recovery of glucoside from small intestine at 5 hr after administration of 7.5 mg of the compound. In a few lines: as §1
Experiment [12] concerns Rattus norvegicus. Briefly: Recovery of glucoside from small intestine at 6 hr after administration of 7.5 mg of the compound. In a few lines:
as §1

In experiment [13] the test system is Rattus norvegicus. Briefly: Recovery of glucoside from small intestine at 4 hr after administration of 7.5 mg of the compound. In a few lines: as §1
Experiment [14] concerns Rattus norvegicus. Briefly: Recovery of glucoside from cecum at 6 hr after administration of 7.5 mg of the compound. The note with it: Caecum. In a few lines:
as §1

Experiment [15] relates to Rattus norvegicus. Briefly: Recovery of glucoside from cecum at 5 hr after administration of 7.5 mg of the compound. The note with it: Caecum. In a few lines:
as §1

Experiment [16] relates to Rattus norvegicus. Briefly: Recovery of glucoside from cecum at 4 hr after administration of 7.5 mg of the compound. The note with it: Caecum. In a few lines: as §1
Experiment [17] concerns Rattus norvegicus. Briefly: Recovery of glucoside from cecum at 3h after administration of 7.5 mg of the compound. The note with it: Caecum. In a few lines:
as §1

The structures appear in SMILES notation.

For `C[C@@H]1C[C@H]2[C@@H]3CCC4=CC(=O)C=C[C@]4(C)[C@@]3(F)[C@@H](O)C[C@]2(C)[C@@]1(O)C(=O)CO`, the Recovery worked out at 0.12 mg in the experiment with Rattus norvegicus [1]; 0.11 mg in the experiment on Rattus norvegicus [2]; 2.24 mg with Rattus norvegicus [3]; 0.13 mg in the experiment with Rattus norvegicus [4]; 1.66 mg in the experiment with Rattus norvegicus [5]; 0.05 mg with Rattus norvegicus [6]. The Recovery in the experiment on Rattus norvegicus [7] worked out at 0.18 mg; in the experiment on Rattus norvegicus [8], 0.09 mg.

As to `C[C@@H]1CC2C3CCC4=CC(=O)C=CC4(C)[C@@]3(F)C(O)CC2(C)[C@@]1(O)C(=O)CO[C@@H]1O[C@H](CO)[C@@H](O)[C@H](O)[C@H]1O` (some centres not stated), the Recovery in the experiment with Rattus norvegicus [9] turned out to be 5.61 mg; in the experiment with Rattus norvegicus [10] it was 0.21 mg; in the experiment on Rattus norvegicus [11], 0.24 mg; in the experiment on Rattus norvegicus [12] it was 0.94 mg; with Rattus norvegicus [13], 5 mg; with Rattus norvegicus [14], 0.04 mg. For the same compound, the Recovery in the experiment with Rattus norvegicus [15] is 0.23 mg; in the experiment on Rattus norvegicus [16], 0.02 mg.

Turning to `C[C@]12C=CC(=O)C=C1CC[C@@H]1[C@@H]2[C@@H](O)C[C@@]2(C)[C@H]1CC[C@]2(O)C(=O)CO`, the Recovery in the experiment on Rattus norvegicus [1] is 0.09 mg; in the experiment with Rattus norvegicus [2] it was 0.18 mg; in the experiment with Rattus norvegicus [3], 0.57 mg; in the experiment on Rattus norvegicus [4], 0.3 mg; in the experiment with Rattus norvegicus [5] it was 0.29 mg; in the experiment on Rattus norvegicus [6], 0 mg. Also, the Recovery in the experiment on Rattus norvegicus [7] is 0.03 mg; with Rattus norvegicus [8], 0 mg.

On to `C[C@]12C=CC(=O)C=C1CC[C@@H]1[C@@H]2C(O)C[C@@]2(C)[C@H]1CC[C@]2(O)C(=O)CO[C@@H]1O[C@H](CO)[C@@H](O)[C@H](O)[C@H]1O` (some centres not stated), for which the Recovery came to 1.57 mg with Rattus norvegicus [9]; 0.19 mg in the experiment on Rattus norvegicus [11]; 0.18 mg in the experiment with Rattus norvegicus [12]; 1.73 mg in the experiment on Rattus norvegicus [13]; 0.06 mg in the experiment on Rattus norvegicus [14]; 0 mg in the experiment with Rattus norvegicus [15]. The Recovery in the experiment on Rattus norvegicus [16] and in the experiment on Rattus norvegicus [17] was 0 mg in each case.

Source of the values: ChEMBL document CHEMBL1122578, “A colon-specific drug-delivery system based on drug glycosides and the glycosidases of colonic bacteria” (J Med Chem, 1984).
